GPR7 antag: GPR7 receptor antagonists, primary screen, cell-based, fluorescence, single concentration | Neuropeptides B/W receptor type 1 (Homo sapiens), P48145 | GPR7-expressing cells, fluorescence antagonist assay | inhibition, % at 4.4 µM | 290,000 tested, 1.1% active; in the data active = inhibition above about 16%, passing the limit was not always enough;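 note: cells stimulated with the agonist NPW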
Target sequence (P48145 whole entry, looked up): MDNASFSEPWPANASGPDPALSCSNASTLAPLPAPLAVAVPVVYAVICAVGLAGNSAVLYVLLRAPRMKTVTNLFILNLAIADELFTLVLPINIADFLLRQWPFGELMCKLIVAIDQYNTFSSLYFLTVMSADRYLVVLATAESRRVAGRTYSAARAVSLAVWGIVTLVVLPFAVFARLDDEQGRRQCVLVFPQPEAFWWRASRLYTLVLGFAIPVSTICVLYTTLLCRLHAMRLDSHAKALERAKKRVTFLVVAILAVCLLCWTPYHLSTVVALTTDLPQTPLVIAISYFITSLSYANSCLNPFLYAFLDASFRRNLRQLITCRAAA
TAAR1 antagonist: human TAAR1 antagonists, primary screen, Fluo-8 calcium fluorescence, CHO RD-HGA16 cells; Trace amine-associated receptor 1 (Homo sapiens), Q96RJ0; antagonist; inhibition, % at 3 µM; 360,000 tested, 1.5% active; AID 624466, 2012;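 active = inhibition above a per-plate cutoff, the mean inhibition of test compounds on that plate plus 3 SD, cut at about 49% in these data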
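Assay system: CHO-derived RD-HGA16 cells stably expressing human TAAR1 plus Gα16. Timing: 140 s kinetic read after compound, 140 s after agonist. Technique: kinetic Fluo-8 calcium fluorescence measurement. Measure: % inhibition of agonist calcium response.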
TAAR1 ag: human TAAR1 agonists, primary screen, Fluo-8 calcium fluorescence, CHO RD-HGA16 cells | vehicle wells 0%, saturating PEA agonist 100% | 360,000 tested, 0.99% active | Trace amine-associated receptor 1 (Homo sapiens), Q96RJ0 | activation, % at 3 µM;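 active = activation above the mean activation of all test compounds in the run plus 3 SD, cut at about 38% in these data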
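Signal – calcium-sensitive Fluo-8 signal, excitation 470-495, emission 515-575 nm · System – RD-HGA16 (CHO) cells co-expressing Gα16 and hTAAR1 · Incubation – 17-24 h seeding, 75 min 37 °C dye, 30 min RT · Compound dosing – 3 µM single concentration · Repeats – no replicates (n 1)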
OX1R antag-1: OX1R (HCRTR1) antagonists, primary screen, fluorescence, CHO/OX1R cells, Fluo-8 calcium, orexin A. Orexin/Hypocretin receptor type 1 (Homo sapiens), O43613. Fluo-8 calcium fluorescence. inhibition, % at 5 µM. 330,000 tested, 0.43% active. AID 434989, 2010;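 active = inhibition above its plate's threshold, mean inhibition of all tested compounds on the plate plus 3 SD, cut at about 37% in these data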
Target sequence (O43613 whole entry, looked up): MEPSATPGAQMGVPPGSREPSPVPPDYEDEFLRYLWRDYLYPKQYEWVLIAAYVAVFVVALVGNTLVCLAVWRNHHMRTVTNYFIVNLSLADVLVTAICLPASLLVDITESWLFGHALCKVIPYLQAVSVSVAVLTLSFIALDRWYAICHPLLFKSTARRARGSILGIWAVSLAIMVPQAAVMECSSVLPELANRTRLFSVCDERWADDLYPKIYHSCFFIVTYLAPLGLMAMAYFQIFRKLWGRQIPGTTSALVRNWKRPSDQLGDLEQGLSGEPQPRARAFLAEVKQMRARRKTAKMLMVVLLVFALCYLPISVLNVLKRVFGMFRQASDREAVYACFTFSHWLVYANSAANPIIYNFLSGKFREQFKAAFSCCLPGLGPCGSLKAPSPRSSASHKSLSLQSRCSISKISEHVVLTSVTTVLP
CHO parental Ca: ATP-evoked calcium signal inhibitors, parental CHO, primary screen, counter-screen for OX1R antagonist project, cell-based, fluorescence, Fluo-8 calcium dye | inhibition, % at 5.6 µM | parental CHO-K1, ATP-induced calcium, Fluo-8 fluorescence | AID 463079, 2010 | 330,000 tested, 0.63% active;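 active = inhibition above that plate's mean sample inhibition plus 3 SD, cut at about 26% in these data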
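Assay system – parental CHO cells · Reagent – ATP stimulus · Detection – intracellular calcium via Fluo-8 no-wash fluorescent dye · Evaluation – percent inhibition of ATP-evoked calcium rise, normalized to controls · Controls – ATP wells versus no-ATP DMSO wells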
OX1R antag-2: antagonists of human orexin 1 receptor (OX1R); AID 485270, 2010; Orexin/Hypocretin receptor type 1 (Homo sapiens), O43613; OX1R-expressing cells, FRET antagonist read-out; 330,000 tested, 1.8% active; inhibition, % at 6.6 µM; in the data active = inhibition mostly above about 38%, no sharp cut-off; inactive = mostly below about 40%
OX1R HTRF confirm: OX1R (HCRTR1) antagonists, confirmation, cell-based, HTRF | shares compounds with OX1R antag-2 | OX1R-expressing cells, HTRF antagonist assay | inhibition, % at 6.6 µM | 1,800 tested, 49% active; in the data active = inhibition above about 55%;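 note: CHO cells expressing OX1R stimulated with orexin A at about EC80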
CHO-K1 HTRF: signal inhibition in parental CHO-K1 cells, counter-screen for OX1R antagonist project, cell-based, HTRF. shares compounds with OX1R antag-2. HTRF counterscreen. inhibition, % at 6.6 µM. 1,800 tested, 48% active; in the data active = inhibition above about 17%
Large screens that a line does not name were inactive (follow-up assays come after a bar, where shown). The list is not random: actives were taken first. Their share in the collection is about 4.6%.

CSc1nnc2c(n1)OC(C)=Nc1ccccc1-2	OX1R antag-2 79.0 | OX1R HTRF confirm 60.4 | CHO-K1 HTRF 100.8
N/C(=N\OC(=O)c1cccc([N+](=O)[O-])c1)c1ccccn1	OX1R antag-2 96.5 | OX1R HTRF confirm inactive | CHO-K1 HTRF 37.7
O=c1c2ccccc2nc2n1CC/C2=C\N1CCN(c2ccc([N+](=O)[O-])cc2)CC1	OX1R antag-2 94 (no result: GPR7 antag) | OX1R HTRF confirm inactive | CHO-K1 HTRF 23
O=C(O)c1ccccc1Nc1ccc([N+](=O)[O-])cc1	none
O=C(c1ccc([N+](=O)[O-])cc1[N+](=O)[O-])n1cnc2ccccc21	TAAR1 antagonist 52, OX1R antag-2 108 | OX1R HTRF confirm inactive | CHO-K1 HTRF 68
COCCNC(=O)Nc1ccc2nc(-c3cccs3)c(-c3cccs3)nc2c1	none
N/C(=N/S(=O)(=O)c1ccccc1)c1cccc([N+](=O)[O-])c1	OX1R antag-2 89.6 | OX1R HTRF confirm inactive | CHO-K1 HTRF 20.7
O=C(Oc1ccc(Br)cc1C(=S)N1CCCCC1)c1cc([N+](=O)[O-])cc([N+](=O)[O-])c1	OX1R antag-2 130.2 (no result: TAAR1 antagonist, TAAR1 ag) | OX1R HTRF confirm 73.3 | CHO-K1 HTRF 69.7
CS(=O)(=O)N1CCN(c2ccccc2NC(=S)NC(=O)c2cccs2)CC1	none
c1ccc2nc3c(nc2c1)[nH]c1ccccc13	OX1R antag-2 82 | OX1R HTRF confirm 72 | CHO-K1 HTRF inactive
CN1CCN(C2=C(NS(=O)(=O)c3cccs3)C(=O)c3ccccc3C2=O)CC1	OX1R antag-2 132 | OX1R HTRF confirm 62 | CHO-K1 HTRF 99
O=C(NCCN1C(=O)S/C(=C\c2ccc(Cl)c([N+](=O)[O-])c2)C1=O)C1=COCCO1	OX1R antag-2 83 (no result: GPR7 antag) | OX1R HTRF confirm inactive | CHO-K1 HTRF 57
Cc1ccc2c(c1)c1c(n2CC(O)CNC(CO)(CO)CO)CCCC1 (stereo not drawn)	none
O=C(c1nn2c(C(F)(F)F)cc(-c3ccc(F)cc3)nc2c1Cl)N1CCOCC1	none
COc1ccc(OC)c(NC(=O)Nc2nnc([C@@H]3O[C@H](CO)[C@@H](O)[C@H]3O)s2)c1	none (no result: GPR7 antag, OX1R antag-1, CHO parental Ca, OX1R antag-2)
O=C(O)CCC(C(=O)O)n1c(O)c(C2=c3ccccc3=NC2=O)sc1=S (stereo not drawn)	OX1R antag-2 150 | OX1R HTRF confirm 68 | CHO-K1 HTRF 105
Cc1ccc2c(ccn3cc4c(c(=O)n(C)c(=O)n4C)c23)c1	OX1R antag-2 86 | OX1R HTRF confirm 88 | CHO-K1 HTRF inactive
NC(=O)c1cc(N)ccc1N1CCCC1	OX1R antag-2 87.0 | OX1R HTRF confirm inactive | CHO-K1 HTRF 19.0
c1cncc(C2SCCCS2)c1	none (no result: GPR7 antag, OX1R antag-1, CHO parental Ca, OX1R antag-2)
CC(=O)Nc1cccc(-c2ccnc3c2CC(C)(C(=O)NCCC(F)(F)F)O3)c1 (stereo not drawn)	none (no result: GPR7 antag, OX1R antag-1, CHO parental Ca, OX1R antag-2)
Nc1ccn([C@@H]2O[C@H](C(=O)N[C@H]3c4ccccc4C[C@H]3O)[C@@H](O)[C@H]2O)c(=O)n1	none (no result: GPR7 antag, OX1R antag-1, CHO parental Ca, OX1R antag-2)
O=[N+]([O-])c1ccc(S(=O)(=O)NCC2CCCO2)cc1 (stereo not drawn)	OX1R antag-2 81.5 | OX1R HTRF confirm inactive | CHO-K1 HTRF 47.3
Cc1ccc2nc(-c3ccco3)c(Cc3ccccc3C(F)(F)F)n2c1	none (no result: GPR7 antag, OX1R antag-1, CHO parental Ca, OX1R antag-2)
O=C(Nc1ccccc1)[C@@H]1CC=C[C@@H]2CCN(Cc3ccccc3)C(=O)[C@@H]21	OX1R antag-2 82.8 (no result: GPR7 antag) | OX1R HTRF confirm 86.3 | CHO-K1 HTRF inactive
Cc1ccc2c(c1)nnn2C1CCN(S(=O)(=O)c2ccc(C(=O)O)cc2)CC1	none
O=C(Nc1ccc(F)cc1F)C1CCCN1S(=O)(=O)c1cccc2nsnc12 (stereo not drawn)	OX1R antag-2 77.3 | OX1R HTRF confirm 58.8 | CHO-K1 HTRF 27.3
Cc1ccc(S(=O)(=O)N2CCOCC2)cc1C(=O)OCC(=O)NC1CCCC1	none (no result: GPR7 antag)
COc1ccc(C)cc1N(C(=O)c1snc(C(N)=O)c1N)C(C(=O)NC1CCCC1)c1ccc(F)cc1 (stereo not drawn)	none
C[C@@H]1CN([C@@H](C)CO)C(=O)CCCn2cc(nn2)CO[C@H]1CN(C)C(=O)Cc1ccccc1	none (no result: GPR7 antag, OX1R antag-1, CHO parental Ca, OX1R antag-2)
COc1ccc(C(CCN2CCOCC2)c2c(O)cc(OC)cc2OC)cc1 (stereo not drawn)	none (no result: GPR7 antag)
O=C(Cc1ccccc1)Nc1ccccc1Sc1ccccc1	none
CCCCn1nnnc1C1(C)CCC(=O)N1Cc1ccco1 (stereo not drawn)	none (no result: GPR7 antag, OX1R antag-1, CHO parental Ca, OX1R antag-2)
CCOc1ccccc1NC(=S)NNS(=O)(=O)c1c(C)cc(C)cc1C	OX1R antag-2 97 | OX1R HTRF confirm inactive | CHO-K1 HTRF inactive
CCCc1ccc(-c2cc(NC(=O)Cc3c(C)[nH]c4ccccc34)ccc2N(C)c2cccnc2)cc1	none (no result: GPR7 antag, OX1R antag-1, CHO parental Ca, OX1R antag-2)
O=C(Nc1ccc(Cl)c(C(F)(F)F)c1)[C@@H]1CC=C[C@@H]2CCN(Cc3ccccc3)C(=O)[C@@H]21	OX1R antag-2 84.1 (no result: GPR7 antag) | OX1R HTRF confirm 85.3 | CHO-K1 HTRF inactive
COc1ccccc1NC(=O)CSc1nc2nc(C)cc(C)c2c(=O)[nH]1	none
O=c1[nH]cnc2nc(-c3ccccc3)c(-c3ccccc3)nc12	OX1R antag-2 129 | OX1R HTRF confirm inactive | CHO-K1 HTRF 23
CCOC(=O)c1ccc([N+](=O)[O-])cc1NC(C)=O	OX1R antag-2 83 | OX1R HTRF confirm inactive | CHO-K1 HTRF 44
O=C(Nc1ccc(N2CCOCC2)cc1)c1csc([C@@H]2C[C@H](O)[C@@H](CO)O2)n1	none (no result: GPR7 antag, OX1R antag-1, CHO parental Ca, OX1R antag-2)
COc1ccc2nc(NC(=O)c3cccnc3SC)sc2c1	OX1R antag-2 88 | OX1R HTRF confirm 77 | CHO-K1 HTRF inactive
CCOC(=O)COc1ccc2c3c(c(=O)oc2c1)CCCC3	none
Cc1c(C#N)c(O)n(CCO)c(=O)c1N=Nc1ccc(S(N)(=O)=O)cc1	OX1R antag-2 161 | OX1R HTRF confirm 64 | CHO-K1 HTRF 83
CCc1ccc(-c2cc(C)no2)cc1S(=O)(=O)N1CC(=O)Nc2ccccc21	none
CCN(CC)C(=O)CN(C)S(=O)(=O)c1cccc2nsnc12	OX1R antag-2 114 | OX1R HTRF confirm inactive | CHO-K1 HTRF 38
COc1cc(CN2C[C@@H](CO)O[C@@H](n3cnc4c(N(C)C(C)C)ncnc43)C2)cc(OC)c1OC	none (no result: GPR7 antag, OX1R antag-1, CHO parental Ca, OX1R antag-2)
C=CCOC(=O)Nc1nc(CCNC(=O)OCc2ccccc2)c(C(=O)O)s1	none (no result: GPR7 antag, OX1R antag-1, CHO parental Ca, OX1R antag-2)
Cc1[nH]c2ccccc2c1/C=C/c1nc2ccccc2c(=O)[nH]1	OX1R antag-2 86.8 | OX1R HTRF confirm 74.9 | CHO-K1 HTRF inactive
